In ChEMBL document CHEMBL1135836, “Cyclodextrin-derived host molecules as reversal agents for the neuromuscular blocker rocuronium bromide: synthesis and structure-activity relationships” (J Med Chem, 2002):

Tests used:
Type in all cases: functional
Cavia porcellus [1] = experiment: In vivo reversal activity versus ~90% block by rocuronium in guinea pig
Procedure, shortened: (§1)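 Male Dunkin-Hartley guinea pigs (600-900 g), anaesthetized ip with pentobarbitone 10 mg/kg plus urethane 1000 mg/kg, tracheotomized and ventilated. Continuous iv rocuronium infusion (~10 nmol kg-1 min-1) was raised to a steady 85-90% block. Increasing iv doses of agent were given cumulatively. ED50 = 50% recovery versus preblock twitch, by regression. Mean ± SEM of at least two experiments, or one.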

Cavia porcellus [2] = experiment: In vivo reversal activity versus ~90% block by rocuronium in guinea pig, expressed as % of maximum reversal at 8 umol/kg conc.
Procedure, shortened: (§2)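 Male Dunkin-Hartley guinea pigs (600-900 g) anaesthetized ip with pentobarbitone 10 mg/kg plus urethane 1000 mg/kg, tracheotomized and artificially ventilated. Continuous iv rocuronium bromide infusion (~10 nmol kg-1 min-1) raised until steady-state twitch block of 85-90%. Increasing single iv doses of reversal agent given by a separate catheter. Max reversal is peak twitch recovery versus preblock height at highest dose tested; means ± SEM, n ≥ 2 or single experiment.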

Mus musculus [3] = organism: Mus musculus; experiment: In vitro reversal activity versus ~90% block by rocuronium in isolated mouse hemidiaphragm, expressed as effective conc.
Mus musculus [4] = organism: Mus musculus; experiment: In vitro reversal activity versus ~90% block by rocuronium in isolated mouse hemidiaphragm, expressed as % of maximum reversal at 18 uM conc.
Cavia porcellus [5] = experiment: In vivo reversal activity versus ~90% block by rocuronium in guinea pig, expressed as % of maximum reversal at 2 umol/kg conc.; procedure, shortened: as §2
Mus musculus [6] = organism: Mus musculus; experiment: In vitro reversal activity versus ~90% block by rocuronium in isolated mouse hemidiaphragm, expressed as % of maximum reversal at 7.2 uM conc.
Mus musculus [7] = organism: Mus musculus; experiment: In vitro reversal activity versus ~90% block by rocuronium in isolated mouse hemidiaphragm, expressed as % of maximum reversal at 360 uM conc.
Cavia porcellus [8] = experiment: In vivo reversal activity versus ~90% block by rocuronium in guinea pig, expressed as % of maximum reversal at 16 umol/kg conc.; procedure, shortened: as §2
Cavia porcellus [9] = experiment: In vivo reversal activity versus ~90% block by rocuronium in guinea pig, expressed as % of maximum reversal at 15 umol/kg conc.; procedure, shortened: as §2
Cavia porcellus [10] = experiment: In vivo reversal activity versus ~90% block by rocuronium in guinea pig, expressed as % of maximum reversal at 31.8 umol/kg conc.; procedure, shortened: as §2
Cavia porcellus [11] = experiment: In vivo reversal activity versus ~90% block by rocuronium in guinea pig, expressed as % of maximum reversal at 3.6 umol/kg conc.; procedure, shortened: as §2
Mus musculus [12] = organism: Mus musculus; experiment: In vitro reversal activity versus ~90% block by rocuronium in isolated mouse hemidiaphragm, expressed as % of maximum reversal at 9 uM conc.
Cavia porcellus [13] = experiment: In vivo reversal activity versus ~90% block by rocuronium in guinea pig, expressed as % of maximum reversal at 1.6 umol/kg conc.; procedure, shortened: as §1
Mus musculus [14] = organism: Mus musculus; experiment: In vitro reversal activity versus ~90% block by rocuronium in isolated mouse hemidiaphragm, expressed as % of maximum reversal
Cavia porcellus [15] = experiment: In vivo reversal activity versus ~90% block by rocuronium in guinea pig, expressed as % of maximum reversal. at a conc. of 0.08 uM

| Structure (SMILES) | EC50 (Mus musculus [3]) [µM] | ED50 (Cavia porcellus [1]) [µmol/kg] | Max reversal (Mus musculus [4]) [%] | Max reversal (Mus musculus [6]) [%] | also measured |
| --- | --- | --- | --- | --- | --- |
| O=C([O-])Cc1cccc(SCC2O[C@@H]3O[C@@H]4C(CSc5cccc(CC(=O)[O-])c5)O[C@H](O[C@@H]5C(CSc6cccc(CC(=O)[O-])c6)O[C@H](O[C@@H]6C(CSc7cccc(CC(=O)[O-])c7)O[C@H](O[C@@H]7C(CSc8cccc(CC(=O)[O-])c8)O[C@H](O[C@@H]8C(CSc9cccc(CC(=O)[O-])c9)O[C@H](O[C@@H]9C(CSc%10cccc(CC(=O)[O-])c%10)O[C@H](O[C@@H]%10C(CSc%11cccc(CC(=O)[O-])c%11)O[C@H](O[C@H]2C(O)C3O)C(O)C%10O)C(O)C9O)C(O)C8O)C(O)C7O)C(O)C6O)C(O)C5O)C(O)C4O)c1.[Na+].[Na+].[Na+].[Na+].[Na+].[Na+].[Na+].[Na+] (stereo not given in full) | 1.7 | 0.53 | – | 99.1 | Max reversal (Cavia porcellus [5]): 104.6% |
| CC(C)(CSCC1O[C@@H]2O[C@@H]3C(CSCC(C)(C)C(=O)[O-])O[C@H](O[C@@H]4C(CSCC(C)(C)C(=O)[O-])O[C@H](O[C@@H]5C(CSCC(C)(C)C(=O)[O-])O[C@H](O[C@@H]6C(CSCC(C)(C)C(=O)[O-])O[C@H](O[C@@H]7C(CSCC(C)(C)C(=O)[O-])O[C@H](O[C@@H]8C(CSCC(C)(C)C(=O)[O-])O[C@H](O[C@@H]9C(CSCC(C)(C)C(=O)[O-])O[C@H](O[C@H]1C(O)C2O)C(O)C9O)C(O)C8O)C(O)C7O)C(O)C6O)C(O)C5O)C(O)C4O)C(O)C3O)C(=O)[O-].[Na+].[Na+].[Na+].[Na+].[Na+].[Na+].[Na+].[Na+] (stereo not given in full) | 20.3 | 1.32 | 47.6 | – | Max reversal (Cavia porcellus [9]): 98.8% |
| O=C([O-])CCc1ccc(SCC2O[C@@H]3O[C@@H]4C(CO)O[C@H](O[C@@H]5C(CO)O[C@H](O[C@@H]6C(CO)O[C@H](O[C@@H]7C(CO)O[C@H](O[C@@H]8C(CO)O[C@H](O[C@@H]9C(CO)O[C@H](O[C@@H]%10C(CO)O[C@H](O[C@H]2C(O)C3O)C(O)C%10O)C(O)C9O)C(O)C8O)C(O)C7O)C(O)C6O)C(O)C5O)C(O)C4O)cc1.[Na+] (stereo not given in full) | 32.8 | 3.33 | 36.2 | – | Max reversal (Cavia porcellus [10]): 93.8% |
| O=C([O-])CCc1cccc(SCC2O[C@@H]3O[C@@H]4C(CO)O[C@H](O[C@@H]5C(CO)O[C@H](O[C@@H]6C(CO)O[C@H](O[C@@H]7C(CO)O[C@H](O[C@@H]8C(CO)O[C@H](O[C@@H]9C(CO)O[C@H](O[C@@H]%10C(CO)O[C@H](O[C@H]2C(O)C3O)C(O)C%10O)C(O)C9O)C(O)C8O)C(O)C7O)C(O)C6O)C(O)C5O)C(O)C4O)c1.[Na+] (stereo not given in full) | > 18 | 12.6 | 3.9 | – | Max reversal (Cavia porcellus [9]): 55.8% |
| O=C([O-])c1ccccc1C(=O)NCCCSCC1O[C@@H]2O[C@@H]3C(CSCCCNC(=O)c4ccccc4C(=O)[O-])O[C@H](O[C@@H]4C(CSCCCNC(=O)c5ccccc5C(=O)[O-])O[C@H](O[C@@H]5C(CSCCCNC(=O)c6ccccc6C(=O)[O-])O[C@H](O[C@@H]6C(CSCCCNC(=O)c7ccccc7C(=O)[O-])O[C@H](O[C@@H]7C(CSCCCNC(=O)c8ccccc8C(=O)[O-])O[C@H](O[C@@H]8C(CSCCCNC(=O)c9ccccc9C(=O)[O-])O[C@H](O[C@@H]9C(CSCCCNC(=O)c%10ccccc%10C(=O)[O-])O[C@H](O[C@H]1C(O)C2O)C(O)C9O)C(O)C8O)C(O)C7O)C(O)C6O)C(O)C5O)C(O)C4O)C(O)C3O.[Na+].[Na+].[Na+].[Na+].[Na+].[Na+].[Na+].[Na+] (stereo not given in full) | 0.1 | 0.27 | – | 90.7 | Max reversal (Cavia porcellus [13]): 83% |
| CN(C)C(=O)Oc1cccc([N+](C)(C)C)c1.[Br-] [NEOSTIGMINE BROMIDE] | 0.9 | 0.04 | – | – | Max reversal (Mus musculus [14]): 74.4%; Max reversal (Cavia porcellus [15]): 65.3% |

The next lines start with results.

| EC50 (Mus musculus [3]) [µM] | Structure (SMILES) | ED50 (Cavia porcellus [1]) [µmol/kg] | Max reversal (Mus musculus [4]) [%] | Max reversal (Mus musculus [6]) [%] | also measured |
| --- | --- | --- | --- | --- | --- |
| 9.5 | CC(CSCC1O[C@@H]2O[C@@H]3C(CSCC(C)C(=O)[O-])O[C@H](O[C@@H]4C(CSCC(C)C(=O)[O-])O[C@H](O[C@@H]5C(CSCC(C)C(=O)[O-])O[C@H](O[C@@H]6C(CSCC(C)C(=O)[O-])O[C@H](O[C@@H]7C(CSCC(C)C(=O)[O-])O[C@H](O[C@@H]8C(CSCC(C)C(=O)[O-])O[C@H](O[C@@H]9C(CSCC(C)C(=O)[O-])O[C@H](O[C@H]1C(O)C2O)C(O)C9O)C(O)C8O)C(O)C7O)C(O)C6O)C(O)C5O)C(O)C4O)C(O)C3O)C(=O)[O-].[Na+].[Na+].[Na+].[Na+].[Na+].[Na+].[Na+].[Na+] (stereo not given in full) | 0.73 | 77.5 | – | Max reversal (Cavia porcellus [2]): 97.8% |
| > 360 | O=C([O-])CCSCC1O[C@@H]2O[C@@H]3C(CSCCC(=O)[O-])O[C@H](O[C@@H]4C(CSCCC(=O)[O-])O[C@H](O[C@@H]5C(CSCCC(=O)[O-])O[C@H](O[C@@H]6C(CSCCC(=O)[O-])O[C@H](O[C@@H]7C(CSCCC(=O)[O-])O[C@H](O[C@H]1C(O)C2O)C(O)C7O)C(O)C6O)C(O)C5O)C(O)C4O)C(O)C3O.[Na+].[Na+].[Na+].[Na+].[Na+].[Na+] (stereo not given in full) | > 16 | – | – | Max reversal (Mus musculus [7]): 0%; Max reversal (Cavia porcellus [8]): 3.2% |
| 4 | OCCSCC1O[C@@H]2O[C@@H]3C(CSCCO)O[C@H](O[C@@H]4C(CSCCO)O[C@H](O[C@@H]5C(CSCCO)O[C@H](O[C@@H]6C(CSCCO)O[C@H](O[C@@H]7C(CSCCO)O[C@H](O[C@@H]8C(CSCCO)O[C@H](O[C@@H]9C(CSCCO)O[C@H](O[C@H]1C(O)C2O)C(O)C9O)C(O)C8O)C(O)C7O)C(O)C6O)C(O)C5O)C(O)C4O)C(O)C3O (stereo not given in full) | 0.21 | – | 86.4 | Max reversal (Cavia porcellus [5]): 95.8% |
| 4.1 | OCCCSCC1O[C@@H]2O[C@@H]3C(CSCCCO)O[C@H](O[C@@H]4C(CSCCCO)O[C@H](O[C@@H]5C(CSCCCO)O[C@H](O[C@@H]6C(CSCCCO)O[C@H](O[C@@H]7C(CSCCCO)O[C@H](O[C@@H]8C(CSCCCO)O[C@H](O[C@@H]9C(CSCCCO)O[C@H](O[C@H]1C(O)C2O)C(O)C9O)C(O)C8O)C(O)C7O)C(O)C6O)C(O)C5O)C(O)C4O)C(O)C3O (stereo not given in full) | 0.52 | – | – | Max reversal (Cavia porcellus [11]): 98.3%; Max reversal (Mus musculus [12]): 96.5% |
